Activity calls are given as the source filed them. The rule behind the calls is not given here.
Tests used:
[1] = Inhibition of complex 1 in bovine heart mitochondrial membranes in presence of NADH; design: species or system Bos taurus
[2] = tested on: LNCaP; experiment: Cytotoxicity against human LNCAP cells; type: functional; details: read-out: ED50 (the source's name)
[3] = tested on: PNT2; experiment: Cytotoxicity against human PNT2 cells assessed as reduction in cell count at 1 uM after 48 hrs by acridine orange/DAPI staining based assay; details: pnt2, 48 h
Summary of the method: (§1)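 Cells trypsinized, pelleted, resuspended in PBS and stained with acridine orange/DAPI; viability and cell count read on an NC-3000 image cytometer. n = 4 treated, n = 10 control; mean ± S.E.M.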

[4] = tested on: LNCaP C4-2B; experiment: Cytotoxicity against human C4-2B cells assessed as reduction in cell count at 1 uM after 48 hrs by acridine orange/DAPI staining based assay; type: functional; summary of the method: as §1
[5] = tested on: LNCaP C4-2; experiment: Cytotoxicity against human C4-2 cells assessed as reduction in cell count at 1 uM after 48 hrs by acridine orange/DAPI staining based assay; type: functional; summary of the method: as §1
[6] = tested on: PNT2; experiment: Cytotoxicity against human PNT2 cells assessed as reduction in cell viability at 1 uM after 48 hrs by acridine orange/DAPI staining based assay; details: pnt2, 48 h; summary of the method: as §1
[7] = tested on: LNCaP C4-2B; experiment: Cytotoxicity against human C4-2B cells assessed as reduction in cell viability at 1 uM after 48 hrs by acridine orange/DAPI staining based assay; type: functional; summary of the method: as §1
[8] = tested on: PNT2; experiment: Inhibition of cell proliferation in human PNT2 cells at 1 uM after 150 hrs; type: cell-based; details: pnt2, 150 h
Summary of the method: (§2)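 Seeded at 1,000 cells/well in RPMI 1640 with 10% FBS, 25 mM HEPES and 1 mM pyruvate; after 24 h, 1 μM rotenoid (ethanolic stock diluted in medium) or ethanol-only control added. Growth followed by live-cell imaging as confluence (% well area covered) until untreated control reached confluence; value at 150 h of treatment. Eight replicates per condition, mean ± S.E.M.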

[9] = tested on: LNCaP C4-2; experiment: Cytotoxicity against human C4-2 cells assessed as reduction in cell viability at 1 uM after 48 hrs by acridine orange/DAPI staining based assay; type: functional; summary of the method: as §1
[10] = tested on: LNCaP C4-2B; experiment: Antiproliferative activity against human C4-2B cells at 1 uM after 150 hrs; type: functional, cell-based; summary of the method: as §2
[11] = tested on: LNCaP C4-2; experiment: Antiproliferative activity against human C4-2 cells at 1 uM after 150 hrs; type: functional, cell-based; summary of the method: as §2
[12] = tested on: PNT2; experiment: Inhibition of complex 1 in human PNT2 cells assessed as reduction in oxygen rate at 1 uM incubated for 1 hr followed by rotenone and antimycin addition; type: cell-based
Summary of the method: (§3)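 Cells seeded at 20,000/well on poly-L-lysine-coated Seahorse XF96 plates for 16 h, then moved into carbonate-free RPMI assay buffer (4.5 g/L glucose, pyruvate, GlutaMAX, pH 7.4). […] Rotenone-insensitive rate subtracted and traces normalized to 100% pre-addition. n = 6 treated, 16 controls; mean ± S.E.M.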

[13] = tested on: LNCaP C4-2B; experiment: Inhibition of complex 1 in human C4-2B cells assessed as reduction in oxygen rate at 1 uM incubated for 1 hr followed by rotenone and antimycin addition; type: cell-based; summary of the method: as §3
[14] = tested on: LNCaP C4-2; experiment: Inhibition of complex 1 in human C4-2 cells assessed as reduction in oxygen rate at 1 uM incubated for 1 hr followed by rotenone and antimycin addition; type: cell-based; summary of the method: as §3
[15] = tested on: MEF; experiment: Cytotoxicity against PTEN-deficient MEF at 0.5 uM after 24 hrs by MTT assay relative to control; type: cell-based; details: mouse

SMILES: C=C(C)CCc1c(O)ccc2c1O[C@@H]1COc3cc(OC)c(OC)cc3[C@@H]1C2=O
- IC50 [1]: 572 nM

SMILES: COc1cc2c(cc1OC)[C@]1(O)C(=O)c3ccc4c(c3O[C@@H]1CO2)C[C@H](C(C)(O)CO)O4 (stereo not given in full)
- IC50 [1]: > 10000 nM

SMILES: COc1cc2c(cc1OC)[C@]1(O)[C@H](O)c3ccc4c(c3O[C@@H]1CO2)C=CC(C)(C)O4
- IC50 [1]: 135 nM

SMILES: COc1cc2c(cc1OC)[C@@H]1[C@H](O)c3ccc4c(c3O[C@@H]1CO2)C[C@H](C(C)(C)O)O4
- IC50 [1]: 750 nM

SMILES: COc1cc2c(cc1OC)[C@@H]1[C@H](O)c3ccc4c(c3O[C@@H]1CO2)C[C@H](C(C)(O)CO)O4 (mixture of isomers)
- IC50 [1]: 4570 nM

SMILES: COc1cc2c(cc1OC)[C@@H]1C(=O)c3ccc4c(c3O[C@@H]1CO2)C(O)C(O)C(C)(C)O4 (mixture of isomers)
- IC50 [1]: 5310 nM

SMILES: COc1cc2c(cc1OC)[C@]1(O)[C@H](O)c3ccc4c(c3O[C@@H]1CO2)C[C@H](C(C)(C)O)O4
- IC50 [1]: > 10000 nM

SMILES: COc1cc2c(cc1OC)[C@@H]1C(=O)c3ccc4c(c3O[C@@H]1CO2)CC(O)C(C)(C)O4 (mixture of isomers)
- IC50 [1]: 850 nM

SMILES: COc1cc2c(cc1OC)[C@]1(O)C(=O)c3ccc4c(c3O[C@@H]1CO2)C=CC(C)(C)O4 [TEPHROSIN]
- EC50 [2]: 300 to 700 nM

SMILES: C=C(C)[C@H]1Cc2c(ccc3c2O[C@@H]2COc4cc(OC)c(OC)cc4[C@@H]2[C@@H]3O)O1
- IC50 [1]: 11.4 nM

SMILES: C=C(C)C(=O)Cc1c(O)ccc2c1O[C@@H]1COc3cc(OC)c(OC)cc3[C@@H]1C2=O
- IC50 [1]: 2570 nM

SMILES: C=C(CO)[C@H]1Cc2c(ccc3c2O[C@@H]2COc4cc(OC)c(OC)cc4[C@@H]2[C@@H]3O)O1
- IC50 [1]: 458 nM

SMILES: C=C(C)[C@H]1Cc2c(ccc3c2O[C@@H]2COc4cc(OC)c(OC)cc4[C@@H]2C3=O)O1 [ROTENONE]
- Activity [3]: Toxic
- Activity [4]: Active
- Activity [5]: Active
- Activity [6]: Non-Toxic
- Activity [7]: inactive
- Activity [8]: Non-Toxic
- Activity [9]: inactive
- Activity [10]: Active
- Activity [11]: Active

SMILES: COc1cc2c(cc1OC)[C@@H]1C(=O)c3ccc4c(c3O[C@@H]1CO2)C[C@H](C(C)CO)O4 (mixture of isomers)
- Activity [4]: Active
- Activity [5]: Active
- Activity [6]: Non-Toxic
- Activity [7]: inactive
- Activity [8]: Non-Toxic
- Activity [9]: inactive
- Activity [10]: Active
- Activity [11]: Active
- inhibition [12]: Active
- inhibition [13]: Active
- inhibition [14]: Active
- IC50 [1]: 228 nM

SMILES: COc1cc2c(cc1OC)[C@@H]1C(=O)c3ccc(O)c(CC=C(C)C)c3O[C@@H]1CO2 [ROTENONIC ACID]
- IC50 [1]: 1090 nM

SMILES: C=C(CO)[C@H]1Cc2c(ccc3c2O[C@@H]2COc4cc(OC)c(OC)cc4[C@]2(O)[C@@H]3O)O1
- IC50 [1]: > 10000 nM

SMILES: COc1cc2c(cc1OC)[C@]1(O)C(=O)c3ccc4c(c3O[C@@H]1CO2)C[C@H](C(C)CO)O4 (mixture of isomers)
- IC50 [1]: 3580 nM

SMILES: COc1cc2c(cc1OC)[C@]1(O)[C@H](O)c3ccc4c(c3O[C@@H]1CO2)C[C@H](C(C)(O)CO)O4 (stereo not given in full)
- IC50 [1]: > 10000 nM

SMILES: COc1cc2c(cc1OC)[C@@H]1C(=O)c3ccc4c(c3O[C@@H]1CO2)C[C@H](C(C)(O)CO)O4 (stereo not given in full)
- Activity [5]: Active
- Activity [6]: Non-Toxic
- Activity [7]: inactive
- Activity [8]: Non-Toxic
- Activity [9]: inactive
- Activity [10]: Active
- Activity [11]: Active
- inhibition [12]: Active
- inhibition [13]: Active
- inhibition [14]: Active
- IC50 [1]: 1800 nM

SMILES: COc1cc2c(cc1OC)[C@@H]1[C@H](O)c3ccc4c(c3O[C@@H]1CO2)C[C@H](C(C)CO)O4 (mixture of isomers)
- IC50 [1]: 460 nM

SMILES: COc1cc2c(cc1OC)[C@@H]1[C@H](O)c3ccc4c(c3O[C@@H]1CO2)C=CC(C)(C)O4
- IC50 [1]: 14.6 nM

SMILES: C=C(C)C(=O)Cc1c(O)ccc2c1O[C@@H]1COc3cc(OC)c(OC)cc3[C@]1(O)C2=O
- IC50 [1]: > 10000 nM

SMILES: COc1cc2c(cc1OC)[C@@H]1C(=O)c3ccc4c(c3O[C@@H]1CO2)C[C@H](C(C)(C)O)O4 [DALPANOL]
- Activity [5]: Active
- Activity [6]: Non-Toxic
- Activity [7]: inactive
- Activity [8]: Non-Toxic
- Activity [9]: inactive
- Activity [10]: Active
- Activity [11]: Active
- inhibition [12]: Active
- inhibition [13]: Active
- inhibition [14]: Active
- IC50 [1]: 652 nM

SMILES: COc1cc2c(cc1OC)[C@@H]1C(=O)c3ccc4c(c3O[C@@H]1CO2)CCC(C)(CO)O4 (mixture of isomers)
- IC50 [1]: 195 nM

SMILES: C=C(C)[C@H]1Cc2c(ccc3c2O[C@@H]2COc4cc(OC)c(OC)cc4[C@]2(O)[C@@H]3O)O1
- IC50 [1]: 125 nM

SMILES: C=C(CO)[C@H]1Cc2c(ccc3c2O[C@@H]2COc4cc(OC)c(OC)cc4[C@]2(O)C3=O)O1 [DABINOL]
- IC50 [1]: 3810 nM

SMILES: C=C(C)[C@H]1Cc2c(ccc3c2O[C@@H]2COc4cc(OC)c(OC)cc4[C@]2(O)C3=O)O1 [ROTENOLONE]
- IC50 [1]: 130 nM

SMILES: COc1cc2c(cc1OC)[C@@H]1C(=O)c3ccc4c(c3O[C@@H]1CO2)C=CC(C)(C)O4 [DEGUELIN]
- IC50 [1]: 10.6 nM
- Activity [15]: 70%

SMILES: COc1cc2c(cc1OC)[C@]1(O)[C@H](O)c3ccc4c(c3O[C@@H]1CO2)C[C@H](C(C)CO)O4 (mixture of isomers)
- IC50 [1]: 2930 nM

SMILES: COc1cc2c(cc1OC)[C@]1(O)C(=O)c3ccc4c(c3O[C@@H]1CO2)C[C@H](C(C)(C)O)O4
- IC50 [1]: > 10000 nM

Source: ChEMBL document CHEMBL4619765 (J Nat Prod, 2020)
